Only some compounds are listed: those with a hit (about 1.7% of all), similar ones and a draw of the others.
SR-BI DiI inh: blocks mouse SR-BI lipid uptake from DiI-HDL; Q61009; ldlA[mSR-BI] CHO cells, DiI-HDL uptake fluorescence, 3 h; inhibition, % at 12.5 µM; 320,000 compounds, 0.96% hits; AID 488896;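 active = mean replicate inhibition of at least 70% and a set share of replicates each scoring 70 or more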;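 note: 0% = median of neutral control wells and 100% = median of positive control wells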
Target sequence (Q61009 whole entry, looked up): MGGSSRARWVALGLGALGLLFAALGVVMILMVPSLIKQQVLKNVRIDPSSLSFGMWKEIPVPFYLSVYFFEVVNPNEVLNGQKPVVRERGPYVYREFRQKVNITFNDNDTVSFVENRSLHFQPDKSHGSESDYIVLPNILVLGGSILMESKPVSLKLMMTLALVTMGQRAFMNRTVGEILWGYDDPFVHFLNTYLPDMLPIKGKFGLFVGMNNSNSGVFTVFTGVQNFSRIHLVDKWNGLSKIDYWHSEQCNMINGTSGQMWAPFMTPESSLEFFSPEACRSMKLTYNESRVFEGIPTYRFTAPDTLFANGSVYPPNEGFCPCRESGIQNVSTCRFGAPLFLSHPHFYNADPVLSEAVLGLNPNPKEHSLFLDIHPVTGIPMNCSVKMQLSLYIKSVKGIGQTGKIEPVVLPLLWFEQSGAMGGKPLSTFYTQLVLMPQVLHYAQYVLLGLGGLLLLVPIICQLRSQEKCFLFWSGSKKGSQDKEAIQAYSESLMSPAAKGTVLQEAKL
SR-BI uptake up: activators of SR-BI mediated HDL lipid uptake | AID 504775 | activation, % at 12.5 µM | CHO ldlA[mSR-BI] cells, DiI-HDL uptake fluorescence, 3 h; 100 = double the neutral-control signal | 320,000 compounds, 0.096% hits;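 active = mean replicate activation of at least 60% and every replicate at or above 60%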;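 note: 0% = median plate neutral-control signal and 100% = twice that signal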
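Material: SR-BI-overexpressing, LDLR-lacking CHO cells | Dosing: Single compound concentration, delivered by pin transfer | Probe or stimulus: Labelled HDL, 10 µg/mL | Signal: Bottom-read cell fluorescence after medium removal, ex 550/em 595 nm | Schedule: 3 h, 37 °C | Evaluation: HDL uptake via cellular fluorescence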
Statin myotox sup: suppression of simvastatin myotoxicity; C2C12 myotubes + simvastatin, ATP luminescence, 48 h; scaled: DMSO 0, geranylgeraniol control 100; AID 602340; rescue of ATP level, % at 7.49 µM; 330,000 compounds, 0.78% hits;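 active = mean ATP rescue above about 67%, or every replicate alone reaching that limit, limit read from the data, passing the limit was not always enough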;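 note: myotubes were challenged with 10 µM simvastatin during compound exposure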
Vif imaging: blocks HIV Vif function. HEK293T cells, Vif self-association by quenched fluorescence, imaging, 24 h. inhibition, % at 7.49 µM. 340,000 compounds, 0.35% hits; in the data active = inhibition above about 50%, passing the limit was not always enough
* marks the source's active call; other numbers are inactive results; ? = inconclusive; / = not tested or not shown.

SMILES	SR-BI DiI inh	SR-BI uptake up	Statin myotox sup	Vif imaging
C[C@H](CO)N1C[C@H](C)[C@H](CN(C)S(=O)(=O)c2ccc(F)cc2)OCCCC[C@H](C)Oc2ccc(NS(C)(=O)=O)cc2C1=O	/	/	105.5*	/
C[C@H]1CN([C@@H](C)CO)C(=O)c2cc(NC(=O)Nc3ccccc3)ccc2O[C@H]1CN(C)S(=O)(=O)c1cccs1	/	/	-47.0	/
COc1ccc(CN(C)C[C@@H]2Oc3ccc(NS(=O)(=O)c4cccs4)cc3CC(=O)N([C@H](C)CO)C[C@@H]2C)cc1	/	/	-5.1	/
COc1ccc(NC(=O)N(C)C[C@H]2Oc3ccc(NS(=O)(=O)c4c(C)noc4C)cc3C(=O)N([C@H](C)CO)C[C@@H]2C)cc1	-2.3	2.3	123.6*	11.5
O=C(/C=C/c1cc([N+](=O)[O-])ccc1OC(F)F)Nc1cccc(OC(F)F)c1	75.0*	-75.0	/	7.3
C[C@H]1CN([C@@H](C)CO)C(=O)Cc2cc(NC(=O)Nc3ccc4c(c3)OCO4)ccc2O[C@@H]1CN(C)Cc1ccc(-c2ccccc2)cc1	/	/	76.4*	/
Cc1nc(NC(=O)c2ccco2)sc1-c1csc(Nc2ccc(Cl)cc2Cl)n1	?	-73.3	-27.0	6.1
CCOC(=O)c1cnc(SC)nc1Oc1cccc(NS(=O)(=O)c2ccc(C)cc2)c1	40.0	-40.0	90.3*	/
Oc1nc(Nc2cccc(Cl)c2)sc1/C=C1\C=Nc2ccccc21	25.4	-25.4	/	-4.2
Cc1cc(=O)oc2c3c(cc(OCC(=O)NCc4ccccc4)c12)OC(C)(C)CC3	79.7*	-79.7	4.7	4.3
Cc1cccc(NC(=O)c2ccc(OC3CSC3)cc2)c1	/	/	105.2*	-5.8
Oc1cccc(Nc2nc(O)c(/C=C3\C=Nc4ccccc43)s2)c1	59.6	-59.6	-23.9	56.8*
Clc1ccc(C(c2nnnn2C2CCCC2)N2CCN(Cc3ccncc3)CC2)cc1 (configuration not stated)	-28.3	28.3	3.0	9.3
COc1cc2c(N3CCOCC3)cc(O)c(CC(=O)Nc3ccccc3)c2cc1OC	26.3	-26.3	114.7*	17.3
C[C@@H]1CCCCO[C@@H](CN(C)C)[C@@H](C)CN([C@@H](C)CO)C(=O)c2cc(NC(=O)CCC(F)(F)F)ccc2O1	/	/	-12.2	/
CCOC(=O)C(=O)/C(=C\N(C)C)c1onc(-c2c(Cl)cccc2Cl)c1C(=O)OC	-18.4	18.4	84.8*	4.9
Cc1cc(C=O)c(C)n1-c1sc2c(c1C(=O)O)CCCC2	0.2	-0.2	/	28.5
COc1ccc(NC(=O)Nc2ccc3c(c2)C(=O)N([C@H](C)CO)C[C@H](C)[C@H](CN(C)S(=O)(=O)c2ccc(C)cc2)O3)cc1	/	/	-56.1	/
C/C=C/c1ccc2c(c1)O[C@@H](CN(C)C(=O)c1ccc(F)cc1)[C@H](C)CN([C@H](C)CO)S2(=O)=O	/	/	-7.8	/
C[C@@H]1CN([C@H](C)CO)C(=O)c2cc(Br)cnc2O[C@@H]1CN(C)CC1CCCC1	/	/	-21.5	/
COc1ccccc1CCC(=O)Nc1ccc2c(c1)CN(Cc1ccc(C)o1)CC2	81.1*	-81.1	-4.8	-5.1
CCCC(=O)Nc1nc(C(=O)OCC)cs1	7.3	-7.3	2.7	4.2
CC1C/C(=N\NC(N)=S)c2cc(Cl)ccc2S1 (configuration not stated)	80.1*	-80.1	/	-13.7
COc1ccc(Cn2nnnc2C(c2cc3cc(C)ccc3[nH]c2=O)N2CCOCC2)cc1 (configuration not stated)	-32.2	32.2	-13.0	-7.8
O=C(Nc1ccc(-c2ccccc2)cc1)[C@@H]1[C@@H](CO)[C@@H]2Cn3c(cccc3=O)[C@@H]2N1CC1CCCCC1	/	/	47.6	/
SMILES	SR-BI DiI inh	SR-BI uptake up	Statin myotox sup	Vif imaging
COc1ccccc1CN(C)C[C@@H]1OCc2cn(nn2)CCCC(=O)N([C@@H](C)CO)C[C@@H]1C	/	/	1.9	/
CCc1cccc(C)c1NC(=O)CSc1nc2ccc(N3C(=O)c4ccccc4C3=O)cc2s1	62.0	-62.0	/	/
COc1cc(OC)c(OC)cc1/C=N/NC(=O)c1cccc(S(=O)(=O)N2CCOCC2)c1	59.7	-59.7	14.9	-4.2
CCOCCN1CCN(c2c(CC)c(C)nc3cc(-c4cc(OC)cc(OC)c4)nn23)CC1	28.6	-28.6	98.9*	2.5
CNC(=O)C[C@@H]1CC[C@@H]2[C@H](COc3ccc(NC(=O)c4ccc(F)c(F)c4)cc3C(=O)N2C)O1	/	/	2.3	/
Cc1ccc(-c2nnc(Oc3ccc(NC(=O)c4ccccc4)cc3)c3ccccc23)cc1	-168.7	168.7*	/	3.4
CCCN1[C@@H]2Cn3c(ccc(-c4ccccc4F)c3=O)[C@H]1[C@@H](C(=O)NCC)[C@@H]2CO	/	/	-8.4	/
S=C(NC1CCCC1)NC1CCCC1	-0.7	0.7	/	53.0*
Cc1cccc(NC(=O)c2ccc(OCc3c(C)noc3C)cc2)c1	72.9*	-72.9	5.1	-4.2
Cc1cc(=O)oc2c(C)c(OC(C)C(=O)NCc3ccccn3)ccc12 (configuration not stated)	19.2	-19.2	-6.7	-3.4
